High-throughput results: PubChem BioAssay, several laboratories
Compounds with a hit are over-represented: about 10% of the library has one in this group of screens.
PMI act hi M6P: human PMI activators, high substrate, primary screen, biochemical, fluorescence intensity, near-saturating mannose 6-phosphate | Mannose-6-phosphate isomerase (Homo sapiens), P34949 | activation factor at 20 µM | hit rate 0.34% among 190,000 | coupled PMI enzyme assay, resazurin fluorescence, 20 min; hits give high values; 1 = untreated enzyme, 0 = substrate-free blank | AID 1216, 2008;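 active = activation factor of 2 or more at 20 µM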
Target sequence (P34949 whole entry, looked up): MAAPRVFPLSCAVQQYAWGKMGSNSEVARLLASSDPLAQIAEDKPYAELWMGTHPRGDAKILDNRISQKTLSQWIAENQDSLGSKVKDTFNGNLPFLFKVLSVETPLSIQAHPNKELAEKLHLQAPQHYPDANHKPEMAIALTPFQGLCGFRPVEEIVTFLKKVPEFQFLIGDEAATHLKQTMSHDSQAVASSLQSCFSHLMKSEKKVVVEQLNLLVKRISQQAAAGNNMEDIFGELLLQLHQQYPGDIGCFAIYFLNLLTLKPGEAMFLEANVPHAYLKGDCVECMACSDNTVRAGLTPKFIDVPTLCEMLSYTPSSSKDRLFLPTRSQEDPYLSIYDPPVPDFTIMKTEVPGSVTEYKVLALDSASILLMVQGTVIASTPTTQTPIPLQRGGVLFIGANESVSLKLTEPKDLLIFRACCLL
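Technique: Diaphorase-driven resazurin-to-resorufin fluorescence, excitation 544, emission 590 nm | Assay system: Human PMI in coupled enzyme assay | Times: Enzyme reaction with compound 20 min at room temperature | Medium: HEPES-buffered pH 7.4 with magnesium and detergent | Reagent: Mannose-6-phosphate 1.0 mM (near-saturating) plus 0.22 mM NADP+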
WT yeast gro inh: growth inhibition of WT strain, primary screen, mitochondrial fusion inhibitor project, WT and mutant strains, chemical genetic. AID 1362, 2008. hit rate 2.1% among 190,000. mitochondrial fusion phenotypic screen. inhibition, % at 10 µM; in the data active = inhibition above about 58%; tested in S. cerevisiae
PMI activator: activators of human PMI, primary screen, biochemical, fluorescence intensity, near-Km mannose 6-phosphate; Mannose-6-phosphate isomerase (Homo sapiens), P34949; hit rate 0.005% among 190,000; purified human PMI, coupled resazurin fluorescence, 20 min; hits give high values; 1 = vehicle control, 0 substrate-free wells; AID 1214, 2008; activation factor at 20 µM;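 active = activation factor of 2 or more at 20 µM, relative to plate controls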
Lmaj promast: Leishmania major promastigote growth inhibition, primary screen. Leishmania major promastigotes, resazurin fluorescence viability. inhibition, % at 10 µM. hit rate 9% among 200,000. AID 1063, 2008; in the data active = inhibition above about 50%;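 note: promastigotes grown with compound for 44 hours at 28 °C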
Diaph act CS: compounds boosting diaphorase resazurin reduction – biochemical, uHTS, resorufin fluorescence, counter-screen for diaphorase-coupled primary assays, primary screen. Diaphorase/resazurin coupled assay, 16 min; hits give high values; 1 = vehicle wells, 0 = NADH-free wells. activation factor at 20 µM. hit rate 0.005% among 190,000;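 active = diaphorase activity raised at least twofold by the compound at 20 µM; inactive = activation factor below 2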
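Material: purified diaphorase enzyme from Clostridium kluyveri; Also added: 0.114 mM NADH and 0.1 mM resazurin, final amounts; Doses: single compound dose of 20 µM, 1% DMSO final; Times: 16 min enzyme reaction, ambient temperature; Detection: resorufin fluorescence, excitation 544 nm, emission 590 nm; Measure: increased resorufin signal from activators or reducing compounds.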
Numbers without * were called inactive.

`CCS(=O)(=O)N1CCC(C(=O)O)CC1` gave PMI act hi M6P 1.1, WT yeast gro inh 10, PMI activator 1.2, Lmaj promast -6 and Diaph act CS 1.
For O=C(Nc1cccnc1)/C(N=Nc1cccnc1)=C(\O)c1ccccc1 the results were PMI act hi M6P 0.8, WT yeast gro inh 2, PMI activator 0.8, Lmaj promast 39 and Diaph act CS 0.9.
Screening CCOc1ccc(OCCn2ccnc2)cc1 returned PMI act hi M6P 1.1, WT yeast gro inh -8, PMI activator 1.1, Lmaj promast 29 and Diaph act CS 1.
`CN1CCN(c2ccccc2NC(=O)c2ccc(-c3ccc(Cl)cc3Cl)o2)CC1` gave PMI act hi M6P 1.1, WT yeast gro inh 71, PMI activator 1.1, Lmaj promast 99* and Diaph act CS 1.
N#Cc1cnn(-c2nc3sc4c(c3c(=O)[nH]2)CCCC4)c1N was read as PMI act hi M6P 1.1, WT yeast gro inh -9, PMI activator 1, Lmaj promast 94* and Diaph act CS 0.9.
Screening O=C(Nc1ccccc1C(F)(F)F)c1ccccn1 returned PMI act hi M6P 1, WT yeast gro inh -17, PMI activator 1.1, Lmaj promast -2 and Diaph act CS 0.9.
COc1ccc(NC(=O)COc2nc3ccccc3nc2N2CCOCC2)c(OC)c1 was read as PMI act hi M6P 1.1, WT yeast gro inh 0, PMI activator 1.1, Lmaj promast -6 and Diaph act CS 1.
Screening CCCc1cc(=O)oc2cc(OCC(=O)NCc3cccs3)ccc12 returned PMI act hi M6P 1.1, WT yeast gro inh -16, PMI activator 1.1, Lmaj promast 71* and Diaph act CS 1.
Screening CN(C)CCOc1ccccc1-c1ccccc1 returned PMI act hi M6P 1, WT yeast gro inh 13, PMI activator 0.9, Lmaj promast 6 and Diaph act CS 0.9.
CCC1(C)Cc2nc3[nH]c(=S)n(-c4ccccc4)c(=O)c3cc2CO1 (centres undefined) was read as PMI act hi M6P 1, WT yeast gro inh 19, PMI activator 1, Lmaj promast 56* and Diaph act CS 0.9.
`CC(=O)Nc1ccc(N=Nc2ccc(O)cc2)cc1` gave PMI act hi M6P 1, WT yeast gro inh -6, PMI activator 0.9, Lmaj promast 52* and Diaph act CS 0.9.
For CCN(CC)S(=O)(=O)c1cc(C(=O)Nc2cc(Cl)ccc2N2CCN(C)CC2)ccc1Cl the results were PMI act hi M6P 1, WT yeast gro inh 65*, PMI activator 1, Lmaj promast 100* and Diaph act CS 0.8.
For CCOC(=O)c1nnc(-c2ccc(C)cc2)nc1Sc1ccc(Cl)cc1 the results were PMI act hi M6P 1.1, WT yeast gro inh -7, PMI activator 1.1, Lmaj promast 54* and Diaph act CS 1.1.
Screening COCC1CCN(Cc2nc(COc3ccccc3)no2)C1 (centres undefined) returned PMI act hi M6P 1, WT yeast gro inh -6, PMI activator 1.1, Lmaj promast -6 and Diaph act CS 1.2.
Screening CCCCC(=O)Nc1ccc(C(=O)NNC(=S)NC(=O)c2cccs2)cc1 returned PMI act hi M6P 0.9, WT yeast gro inh -16, PMI activator 0.9, Lmaj promast 62* and Diaph act CS 0.7.
Screening CC(=O)N1CCN(c2ccc(NCc3ccc(C)s3)cc2)CC1 returned PMI act hi M6P 0.8, WT yeast gro inh -2, PMI activator 1, Lmaj promast -11 and Diaph act CS 1.
`COc1ccc(/C=C(\CC(=O)O)c2nc3ccccc3s2)cc1O` gave PMI act hi M6P 1, WT yeast gro inh -8, PMI activator 1.1, Lmaj promast -5 and Diaph act CS 0.9.
`CSCCC(Nc1ccc(S(=O)(=O)N2CCOCC2)cc1[N+](=O)[O-])C(=O)OCC(=O)NCC(C)C` (centres undefined) gave PMI act hi M6P 1.1, WT yeast gro inh -7, PMI activator 1.1, Lmaj promast 65* and Diaph act CS 0.9.
`O=C(CC1COc2ccccc2O1)NCc1ccccc1` (centres undefined) gave PMI act hi M6P 1, WT yeast gro inh -13, PMI activator 1, Lmaj promast 0 and Diaph act CS 0.9.
COc1ccc(CN2CCCC(C(=O)N(C)Cc3ccccc3)C2)cc1OC (centres undefined) was read as PMI act hi M6P 0.9, WT yeast gro inh -13, PMI activator 0.8, Lmaj promast 86* and Diaph act CS 0.8.
Screening O=C(CSc1nnc(Nc2ccccc2)s1)NN1C(=O)NC2(CCCCC2)C1=O returned PMI act hi M6P 1, WT yeast gro inh -5, PMI activator 1, Lmaj promast 27 and Diaph act CS 0.8.
`Cc1cccc(NC(=O)CCSc2nnc(Cc3ccccc3)o2)c1` gave PMI act hi M6P 0.9, WT yeast gro inh 6, PMI activator 1, Lmaj promast 4 and Diaph act CS 0.9.
`CC1CCCCN1S(=O)(=O)c1ccc(N(C(=O)c2cnccn2)C(C(=O)NC2CCCC2)c2cccs2)cc1` (centres undefined) gave PMI act hi M6P 1, WT yeast gro inh -7, PMI activator 0.8, Lmaj promast 93* and Diaph act CS 0.8.
Screening CC1(C(=O)N/N=C/c2ccc([N+](=O)[O-])o2)CC1(Br)Br (centres undefined) returned PMI act hi M6P 0.8, WT yeast gro inh 7, PMI activator 1, Lmaj promast 98* and Diaph act CS 0.8.
COc1cccc(C2C=C(Nc3ccccc3)C(=O)N2c2ccccc2)c1 (centres undefined) was read as PMI act hi M6P 2.2*, WT yeast gro inh 12, PMI activator 1.7, Lmaj promast 66* and Diaph act CS 1.
For O=C(NNS(=O)(=O)c1ccccc1)C1CC(c2cccnc2)=NO1 (centres undefined) the results were PMI act hi M6P 1, WT yeast gro inh -3, PMI activator 1.3, Lmaj promast -5 and Diaph act CS 1.
For CN(CC/C=C1/c2ccccc2CSc2ccccc21)CCCO the results were PMI act hi M6P 1, WT yeast gro inh 7, PMI activator 1.1, Lmaj promast 56* and Diaph act CS 1.
CCOc1cccc(-c2nc(C(N)=O)c3[nH]c(=O)n(-c4cccc(Cl)c4)c3n2)c1O was read as PMI act hi M6P 1, WT yeast gro inh 15, PMI activator 0.9, Lmaj promast -8 and Diaph act CS 0.9.
For Cc1nn(-c2cccc(Cl)c2)c(Cl)c1/C=N/NC(=O)c1cccnc1 the results were PMI act hi M6P 0.4, WT yeast gro inh 7, PMI activator 0.9, Lmaj promast 71* and Diaph act CS 0.8.
Screening CN1COc2ccc3ccccc3c2C1 returned PMI act hi M6P 0.3, WT yeast gro inh 20, PMI activator 0.6, Lmaj promast 9 and Diaph act CS 0.8.
